Measured values reported in ChEMBL document CHEMBL4680254, “Design, synthesis and discovery of 2(1H)-quinolone derivatives for the treatment of pulmonary fibrosis through inhibition of TGF-β/smad dependent and independent pathway” (Eur J Med Chem, 2020).

Tests used:
[1] = test system: NRK-49F; assay: Inhibition of TGF-beta-induced collagen accumulation in rat NRK-49F cells at 10 uM incubated for 2 days by PSR staining based microscopic analysis relative to control; assay type: functional; settings: 48 h, time 2 day
Procedure, shortened: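 NRK-49F cells were grown 3 days in DMEM with 5% FBS, then 2 days in DMEM with 1% ITS. Next came 2 days with TGF-β 5 ng/ml plus or minus compound 10 µM. Cells were fixed in 4% paraformaldehyde and stained 4 h with 0.1% Picrosirius Red, then rinsed with acetic acid. Dye was eluted with 0.1 M NaOH and OD read at 540 nm. Inhibition = […] ×100%, in triplicate.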

[2] = Cytotoxicity against rat NRK-49F cells assessed as cell survival rate at 10 uM incubated for 72 hrs by MTT assay; assay type: cell-based; settings: read-out: Activity
Procedure, shortened: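 NRK-49F cells were seeded at 0.5×10^5 cells/ml, cultured overnight, then exposed to compound 10 µM for 72 h. MTT was added and incubated 4 h, formazan dissolved in DMSO and absorbance read. Survival = (treated − zero)/(blank − zero) A ×100%, done in triplicate.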

| SMILES | inhibition at 10 µM [1] [%] | viability at 72 h, 10 µM [2] [%] |
| --- | --- | --- |
| CC(C)(C)OC(=O)N1CCN(CC(=O)Nc2ccc(Oc3ccc4[nH]c(=O)ccc4c3)c(F)c2)CC1 | 57.4 | 85.6 |
| O=C(CN1CCCC1)Nc1ccc(Oc2cc(=O)[nH]c3ccccc23)cc1 | 68 | 82.2 |
| CC(=O)N1CCN(CC(=O)Nc2ccc(Oc3cc(=O)[nH]c4ccccc34)c(F)c2)CC1 | 42.7 | 108 |
| CC(C)(C)N1CCN(CC(=O)Nc2ccc(Oc3ccc4[nH]c(=O)ccc4c3)c(F)c2)CC1 | 61.5 | 83.3 |
| CCN(CC)CC(=O)Nc1ccc(Sc2cc(=O)[nH]c3ccccc23)cc1 | 58.6 | 85.5 |
| O=C(CNC1CCOCC1)Nc1ccc(Sc2cc(=O)[nH]c3ccccc23)cc1 | 53 | 83.9 |
| O=C(CN1CCCC1)Nc1ccc(Oc2cc(=O)[nH]c3ccccc23)c(F)c1 | 49.5 | 96.4 |
| O=C(CN1CCN(C(=O)C2CC2)CC1)Nc1ccc(Oc2cc(=O)[nH]c3ccccc23)cc1 | 78.3 | 92.2 |
| CCN1CCN(CC(=O)Nc2ccc(Nc3cc(=O)[nH]c4ccccc34)cc2)CC1 | 46 | 64.8 |
| CC1CCN(CC(=O)Nc2ccc(Sc3cc(=O)[nH]c4ccccc34)cc2)CC1 | 28.6 | 116 |
| CN1CCN(CC(=O)Nc2ccc(Oc3cc(=O)[nH]c4ccccc34)cc2)CC1 | 43.7 | 80.2 |
| CC(=O)N1CCN(CC(=O)Nc2ccc(Oc3cc(=O)[nH]c4ccccc34)cc2)CC1 | 50 | 96.3 |
| O=C(CN1CCOCC1)Nc1ccc(Nc2cc(=O)[nH]c3ccccc23)cc1 | 40.9 | 81.9 |
| CCNCC(=O)Nc1ccc(Oc2cc(=O)[nH]c3ccccc23)c(F)c1 | 50.6 | 99.3 |
| CN(C)C1CCN(CC(=O)Nc2ccc(Sc3cc(=O)[nH]c4ccccc34)cc2)CC1 | 51.1 | 80.3 |
| O=C(CNC1CCOCC1)Nc1ccc(Oc2cc(=O)[nH]c3ccccc23)cc1 | 46 | 96 |
| CC(C)(C)OC(=O)N1CCN(CC(=O)Nc2ccc(Sc3cc(=O)[nH]c4ccccc34)cc2)CC1 | 72.4 | 71.2 |
| CCNCC(=O)Nc1ccc(Nc2cc(=O)[nH]c3ccccc23)cc1 | 28.7 | 83.7 |
| O=C(CN1CCOCC1)Nc1ccc(Sc2cc(=O)[nH]c3ccccc23)cc1 | 53.4 | 77.4 |
| CN1CCN(CC(=O)Nc2ccc(Nc3cc(=O)[nH]c4ccccc34)cc2)CC1 | 38.9 | 78 |
| O=C(CN1CCCCC1)Nc1ccc(Oc2cc(=O)[nH]c3ccccc23)cc1 | 27.4 | 78.5 |
| CC(C)(C)OC(=O)N1CCN(CC(=O)Nc2ccc(Oc3cc(=O)[nH]c4ccccc34)cc2)CC1 | 76.2 | 75.6 |
| CCNCC(=O)Nc1ccc(Oc2cc(=O)[nH]c3ccccc23)cc1 | 25.4 | 89.2 |
| CCN1CCN(CC(=O)Nc2ccc(Oc3cc(=O)[nH]c4ccccc34)cc2)CC1 | 41.7 | 91.7 |
| CC(C)(C)OC(=O)N1CCN(CC(=O)Nc2ccc(Nc3cc(=O)[nH]c4ccccc34)cc2)CC1 | 73.3 | 67.5 |
| O=C(CN1CCN(C(=O)C2CC2)CC1)Nc1ccc(Oc2ccc3[nH]c(=O)ccc3c2)c(F)c1 | 34.6 | 95.2 |
| O=C(CNC1CCOCC1)Nc1ccc(Oc2cc(=O)[nH]c3ccccc23)c(F)c1 | 53.9 | 90.8 |
| O=C(CN1CCCCC1)Nc1ccc(Oc2cc(=O)[nH]c3ccccc23)c(F)c1 | 38.3 | 87.2 |

| SMILES | inhibition at 10 µM [1] [%] | viability at 72 h, 10 µM [2] [%] |
| --- | --- | --- |
| O=C(CN1CCNCC1)Nc1ccc(Oc2cc(=O)[nH]c3ccccc23)cc1 | 58.1 | 95.1 |
| CC(C)(C)N1CCN(CC(=O)Nc2ccc(Oc3ccc4ccc(=O)[nH]c4c3)c(F)c2)CC1 | 67.7 | 89.8 |
| CCN(CC)CC(=O)Nc1ccc(Nc2cc(=O)[nH]c3ccccc23)cc1 | 44.2 | 82.6 |
| CC1CCN(CC(=O)Nc2ccc(Oc3cc(=O)[nH]c4ccccc34)c(F)c2)CC1 | 45.9 | 105 |
| CC1CCN(CC(=O)Nc2ccc(Nc3cc(=O)[nH]c4ccccc34)cc2)CC1 | 20.1 | 82.5 |
| O=C(CN1CCCCC1)Nc1ccc(Nc2cc(=O)[nH]c3ccccc23)cc1 | 24.4 | 75.4 |
| CC(C)(C)N1CCN(CC(=O)Nc2ccc(Oc3cc(=O)[nH]c4ccccc34)cc2)CC1 | 73.2 | 92.7 |
| CC(=O)N1CCN(CC(=O)Nc2ccc(Sc3cc(=O)[nH]c4ccccc34)cc2)CC1 | 39.4 | 101 |
| CC1CCN(CC(=O)Nc2ccc(Oc3cc(=O)[nH]c4ccccc34)cc2)CC1 | 31.5 | 79.9 |
| O=C(CN1CCOCC1)Nc1ccc(Oc2cc(=O)[nH]c3ccccc23)cc1 | 59.3 | 95.7 |
| CN(C)C1CCN(CC(=O)Nc2ccc(Oc3cc(=O)[nH]c4ccccc34)c(F)c2)CC1 | 60.7 | 98.6 |
| O=C(CN1CCCCC1)Nc1ccc(Sc2cc(=O)[nH]c3ccccc23)cc1 | 28.4 | 93.5 |
| O=C(CN1CCOCC1)Nc1ccc(Oc2cc(=O)[nH]c3ccccc23)c(F)c1 | 47.3 | 90.8 |
| CN(C)C1CCN(CC(=O)Nc2ccc(Nc3cc(=O)[nH]c4ccccc34)cc2)CC1 | 50.2 | 83.5 |
| O=C(CN1CCN(C(=O)C2CC2)CC1)Nc1ccc(Oc2ccc3ccc(=O)[nH]c3c2)c(F)c1 | 56.6 | 98.2 |
| CC(C)(C)OC(=O)N1CCN(CC(=O)Nc2ccc(Oc3ccc4ccc(=O)[nH]c4c3)c(F)c2)CC1 | 76.4 | 89.7 |
| CCN1CCN(CC(=O)Nc2ccc(Oc3cc(=O)[nH]c4ccccc34)c(F)c2)CC1 | 49.1 | 89.6 |
| CN(C)C1CCN(CC(=O)Nc2ccc(Oc3cc(=O)[nH]c4ccccc34)cc2)CC1 | 43.9 | 81.2 |
| CC(=O)N1CCN(CC(=O)Nc2ccc(Nc3cc(=O)[nH]c4ccccc34)cc2)CC1 | 39 | 72.5 |
| CCN(CC)CC(=O)Nc1ccc(Oc2cc(=O)[nH]c3ccccc23)c(F)c1 | 58.8 | 106 |
| CCN1CCN(CC(=O)Nc2ccc(Sc3cc(=O)[nH]c4ccccc34)cc2)CC1 | 56.6 | 78 |
| O=C(CNC1CCOCC1)Nc1ccc(Nc2cc(=O)[nH]c3ccccc23)cc1 | 50 | 83.5 |
| CN1CCN(CC(=O)Nc2ccc(Sc3cc(=O)[nH]c4ccccc34)cc2)CC1 | 40 | 86.7 |
| O=C(CN1CCNCC1)Nc1ccc(Oc2cc(=O)[nH]c3ccccc23)c(F)c1 | 60.3 | 93.3 |
| O=C(CN1CCCC1)Nc1ccc(Nc2cc(=O)[nH]c3ccccc23)cc1 | 59.9 | 72.5 |
| CN1CCN(CC(=O)Nc2ccc(Oc3cc(=O)[nH]c4ccccc34)c(F)c2)CC1 | 73.9 | 99 |
| CCNCC(=O)Nc1ccc(Sc2cc(=O)[nH]c3ccccc23)cc1 | 51.1 | 87.7 |
